This note sets out measurements from publication PMC11017284 (Asian Journal of Pharmaceutical Sciences, 2024).

In the series the test system is Caco-2 cells. Briefly: Caco-2 cellular uptake study. It counts as in vitro ADME, human. The conditions noted are these: verapamil 50 µg/ml, 1 or 3 h. Summed up:
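Caco-2 cells (DMEM, 20% FBS, 37 °C, 5% CO2) seeded at 5 × 10⁴/well and grown 24 h. Test compound as SNEDDS or solution (equivalent CTX 5 µg/ml) given with verapamil 50 µg/ml, 1 or 3 h at 37 °C. Washed three times with ice-cold PBS, sonicated in water (100 W), lysed, spun 13,000 rpm 10 min. CTX by HPLC; handling matched the no-inhibitor uptake arm.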

As for `CO[C@H]1C(=O)[C@]2(C)[C@@H](OC)C[C@H]3OC[C@@]3(OC(C)=O)[C@H]2[C@H](OC(=O)c2ccccc2)[C@]2(O)C[C@H](OC(=O)[C@H](O)[C@@H](NC(=O)OC(C)(C)C)c3ccccc3)C(C)=C1C2(C)C` [CTX, cabazitaxel], the “Change of Caco-2 uptake after adding P-gp inhibitor” value is given as “no significant difference”.
